From PubChem BioAssay
Hits are enriched below; roughly 2.9% of the tested compounds scored in any of these assays.
TRPC6 activator – mouse TRPC6 channel activators, primary screen, cell-based, HEK293, membrane potential dye; Short transient receptor potential channel 6 (Mus musculus), Q61143; HEK293-TRPC6 membrane potential dye fluorescence; active compounds read high; B-score at 10 µM; 310,000 tested, 0.13% active;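 active = B-score of the integrated fluorescence ratio above library mean plus 3 SD, and starting fluorescence ratio within library mean plus 5 SD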;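 also: higher score means more depolarization so channel activation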
Target sequence (Q61143 whole entry, looked up): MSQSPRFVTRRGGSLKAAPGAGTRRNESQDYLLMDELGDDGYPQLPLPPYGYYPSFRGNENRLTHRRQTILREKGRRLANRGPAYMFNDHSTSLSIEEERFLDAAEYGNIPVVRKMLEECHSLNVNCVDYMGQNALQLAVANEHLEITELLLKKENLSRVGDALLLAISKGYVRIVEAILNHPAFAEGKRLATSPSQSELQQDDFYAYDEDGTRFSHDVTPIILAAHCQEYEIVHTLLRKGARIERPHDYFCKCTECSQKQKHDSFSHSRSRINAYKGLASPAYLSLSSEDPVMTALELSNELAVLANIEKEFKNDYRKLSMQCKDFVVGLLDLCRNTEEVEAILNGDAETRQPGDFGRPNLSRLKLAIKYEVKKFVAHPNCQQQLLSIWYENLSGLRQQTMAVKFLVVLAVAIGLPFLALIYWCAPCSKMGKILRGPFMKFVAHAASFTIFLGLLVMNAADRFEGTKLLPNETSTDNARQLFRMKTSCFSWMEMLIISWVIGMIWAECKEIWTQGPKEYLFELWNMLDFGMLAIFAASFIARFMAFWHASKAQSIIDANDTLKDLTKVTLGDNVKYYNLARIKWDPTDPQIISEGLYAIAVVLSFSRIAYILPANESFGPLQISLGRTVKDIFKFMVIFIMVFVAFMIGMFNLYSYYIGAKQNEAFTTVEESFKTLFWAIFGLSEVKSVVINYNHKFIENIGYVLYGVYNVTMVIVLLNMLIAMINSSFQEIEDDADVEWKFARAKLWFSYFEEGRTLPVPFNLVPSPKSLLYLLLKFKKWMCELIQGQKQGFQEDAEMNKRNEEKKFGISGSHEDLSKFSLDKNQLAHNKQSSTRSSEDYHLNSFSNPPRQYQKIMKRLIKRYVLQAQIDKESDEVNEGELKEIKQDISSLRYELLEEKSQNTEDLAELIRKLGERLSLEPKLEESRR
TRPC4 PAM – positive allosteric modulators of TRPC4, primary screen, cell-based, mouse TRPC4beta, HEK293 mu-opioid, Fluo-4 calcium. B-score at 10 µM. 310,000 tested, 0.42% active. DAMGO EC20, Fluo-4 Ca2+ flux; active compounds read high;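 active = B-score of calcium response area above 5 SD of library B-scores, with initial fluorescence ratio within 5 SD of library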
TRPC4 act – activators of mouse TRPC4 channel, primary screen, Fluo4 calcium, HEK293 TRPC4beta/mu-opioid cells; Fluo4 calcium fluorescence; active compounds read high; B-score at 10 µM; 310,000 tested, 0.49% active; AID 2237, 2010;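 active = B-score above 5 SD of library B-scores, and initial fluorescence ratio not above library mean plus 5 SD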;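 also: positive B-score marks a calcium rise read as TRPC4 activation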
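Assay system: HEK293 cells stably co-expressing mouse TRPC4beta and mu-opioid receptor / Timing: Fluo4 dye loading 45 min at room temperature, 110 s recording / Signal: Fluo4 calcium-sensitive dye fluorescence, kinetic, 1 Hz baseline / Read-out: integrated baseline-normalised fluorescence ratio, converted to per-well B score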
TRPC4 inh – inhibitors of mouse TRPC4 channel, primary screen, Fluo4 calcium, HEK293 TRPC4beta/mu-opioid cells. Short transient receptor potential channel 4 (Mus musculus), Q9QUQ5. DAMGO-evoked Fluo4 calcium flux; active compounds read low. B-score at 10 µM. 300,000 tested, 0.39% active. AID 2247, 2010;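 active = B-score over 3 SD under the library average, no early fluorescence shift, positive overall ratio signal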
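Assay system: Stable TRPC4beta/mu-opioid receptor HEK293 cells | Reagent: DAMGO in two steps, submaximal then maximal | Compound dosing: Single concentration per test compound | Signal: Fluo4 Ca2+ flux fluorescence | Evaluation: Per-well B score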
TRPC6 inhibitor – mouse TRPC6 channel inhibitors, primary screen, cell-based, HEK293, membrane potential dye; AID 2553, 2010; B-score at 10 µM; ACh-evoked depolarization; active compounds read low; Short transient receptor potential channel 6 (Mus musculus), Q61143; 310,000 tested, 1.1% active;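 active = B-score under library mean minus 3 SD, initial fluorescence not abnormally high, positive integrated signal ratio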;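 also: B-score derived from integrated fluorescence ratio over the kinetic read; more negative B-score means stronger inhibition of depolarization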
Kir21 inh – inhibitors of mouse Kir2.1 inward-rectifier potassium channel; Inward rectifier potassium channel 2 (Mus musculus), P35561; HEK293-Kir2.1, FluxOR thallium flux fluorescence; active compounds read low; B-score at 10 µM; 310,000 tested, 0.85% active; AID 1672, 2009;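 active = fluorescence ratio B-score at or below minus 3 SD of library scores, with starting-brightness B-score within 2 SD, cut at about -4.2 in these data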;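 also: channel flux triggered by added potassium and thallium sulfate stimulus; B-score of peak minus minimum fluorescence over baseline after thallium stimulus; more negative B-score means stronger Kir2.1 block with less thallium influx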
A number is an active result; – = inactive.

SMILES	TRPC6 activator	TRPC4 PAM	TRPC4 act	TRPC4 inh	TRPC6 inhibitor	Kir21 inh
Cc1cc(-c2nnc(SCC(=O)Nc3ccccc3Cl)n2C)no1	–	–	–	–	–	–
CC(=O)N(Cc1c(C)nn(-c2ccccc2)c1Cl)c1ccc(Cl)cc1	–	–	–	–	–	-5.06
Cc1ccc(-n2nc(-c3cccs3)cc2C(=O)NCC2CCCO2)c(C)c1 (stereo not given)	–	–	55	-7	–	–
CC(CCc1ccccc1)NC(=O)CCc1cn(C)c2ccccc12 (stereo not given)	–	–	–	–	–	-5.6
O=C(OCCCOC(=O)c1ccc(O)cc1)c1ccc(O)cc1	–	–	–	–	–	-4.9
CC(=O)NS(=O)(=O)c1ccc(NC(=O)CCC(=O)Oc2ccc(C)cc2)cc1	–	11	–	–	–	–
COC(=O)c1ccc(C(=S)NCC2(N(C)C)CCCCC2)cc1	–	–	101	–	–	–
O=C(COC(=O)CCC(=O)c1cccs1)Nc1cc(S(=O)(=O)N2CCOCC2)ccc1Cl	–	–	–	–	–	–
N#CC(C#N)=c1ccc2c(c1)N1C3=C(CCCC3)CC3CCCCC31N=2 (stereo not given)	–	–	–	–	-8.5	–
CCOC(=O)C1=C(C)N(c2ccccc2)C(=O)NC1c1cccc([N+](=O)[O-])c1 (stereo not given)	–	15	–	–	–	–
N#Cc1c(NC(=S)NC(=O)Cc2cccs2)sc2c1CCCCC2	–	–	–	–	–	–
O=C(CN1CCCCC1)Nc1cc(Cl)ccc1Oc1ccccc1	–	–	–	–	–	–
CCOC(=O)C1(CC2CC2)CCN(Cc2cnc(-c3ccccc3C)nc2)CC1	–	–	118	–	–	–
CN(C)C(CNC(=S)Nc1ccccc1)c1cccnc1 (stereo not given)	–	–	75	–	–	–
Cc1ccccc1Nc1c(-c2ccc(N3CCOCC3)cc2)nc2cnccn12	–	–	–	–	–	–
O=C(O)[C@H](Cc1ccccc1)NC(=O)N1CCN(c2ccc(F)cc2)CC1	–	–	–	–	–	–
COc1cc(O)cc2c1[C@@H]1Oc3c(ccc(O)c3CC=C(C)C)[C@@H]1CO2	–	–	–	–	–	-5.2
O=C(NCCS(=O)(=O)N1CCN(c2ccccc2F)CC1)c1cc(=O)c2ccccc2o1	–	–	–	–	–	–
Cc1ccc(C2(O)CN(c3ccccc3C)C3=[N+]2CCS3)cc1 (stereo not given)	–	–	106	–	–	–
Cc1c(C(=O)N2CCC(Cc3ccccc3)CC2)cccc1[N+](=O)[O-]	–	–	–	–	–	–
Cc1cc(C)nc(NC(N)=NC2CCCCC2)n1	–	–	–	-9	–	–
O=C(CC1C(=O)NCCN1Cc1ccc(-c2ccccc2)cc1)NCCc1ccccn1 (stereo not given)	–	–	130	–	–	–
Cc1ccc(C(=O)NCC(=O)OCc2cccc(Br)c2)cc1	–	–	–	–	–	–
Cc1ccccc1NC(=S)NCCc1ccccn1	–	–	88	–	–	–
CC(C)(C)C(=O)Nc1ccc(Cc2ccncc2)cc1	–	–	–	–	–	–
SMILES	TRPC6 activator	TRPC4 PAM	TRPC4 act	TRPC4 inh	TRPC6 inhibitor	Kir21 inh
COc1ccc(NC(=O)c2ccc(S(=O)(=O)N(C)C)cc2)cc1	–	–	–	–	–	–
CCOC(=O)C1CCCN(C(=O)c2csc(-c3ccc4c(c3)CCO4)n2)C1 (stereo not given)	–	–	–	–	–	–
CCC(C)NCCC(=O)Nc1ccc(Cl)c(S(=O)(=O)Nc2ccc(Cl)cc2)c1 (stereo not given)	–	11	–	–	–	–
COc1ccccc1CNC(=O)CCNS(=O)(=O)c1ccc2c(c1)oc(=O)n2C	–	–	–	–	–	–
CCN(CC)CCCNC(=O)C1CCC(CNS(=O)(=O)c2c(C)cc(C)cc2C)CC1 (stereo not given)	–	–	–	–	–	–
CCn1c(C)nc2cc(C(=O)N/N=C(\C)c3ccccc3O)ccc21	–	–	–	–	–	–
OC1(c2ccc(F)cc2)CCN(Cc2ccccc2)C1 (stereo not given)	–	–	–	-6	–	-4.5
CCC(=O)N/N=C/c1ccc(OS(=O)(=O)c2ccccc2)cc1	–	–	–	–	–	–
CCOC(=O)C1(CC2CCCCO2)CCN(Cc2nc3ccccc3[nH]2)CC1 (stereo not given)	–	–	115	–	–	–
CCCCN(C)CC(O)Cn1cc(/C=C/C(=O)c2ccc(C)cc2)c2ccccc21 (stereo not given)	–	–	–	–	–	-5.21
CCN(CC)CCN1C(=O)C2C(C(=O)Nc3cc(C)cc(C)c3)C3C=CC2(O3)C1C(=O)NC1CCCCC1 (stereo not given)	–	–	47	–	–	–
CC[n+]1c(/C=C/N(C)c2ccccc2)n(-c2ccccc2)c2ccc(-c3nc4ccccc4s3)cc21	–	–	–	–	–	-7
CCN1CCN(c2c(Cl)cccc2NC(=O)c2cccs2)CC1	–	39	–	–	–	–
COc1cc(Br)cc(C2C3=C(CCCC3=O)N(c3ccc(F)cc3)C3=C2C(=O)CCC3)c1O	–	70	–	–	–	–
CC(C)NC(=O)Cn1cc(S(=O)(=O)N2CCCC2)c(S(=O)(=O)N2CCCC2)c1	–	–	–	–	–	–
CN(c1ccc(C(=O)Nc2cccc(O)c2)cc1)S(=O)(=O)c1ccccc1	–	–	–	–	–	-4.8
CCOC(=O)C1(Cc2cccc(Cl)c2)CCCN(C(=O)c2cccc(C)n2)C1 (stereo not given)	–	–	–	–	–	–
CC(C)(C)C(=O)N1CCN(c2ccc([N+](=O)[O-])cc2-n2cccc2)CC1	–	16	–	–	–	–
c1ccc2c(c1)OC(CCCN1CCCCC1)c1ccccc1S2 (stereo not given)	–	–	–	–	–	-5.8
CC1(C)Cc2c(cnn2-c2cccc(F)c2)C(NC(=O)CSc2ccncc2)C1 (stereo not given)	–	–	–	–	–	–
CCCNCC1C(Oc2ccc(Cl)cc2Cl)C(=O)N1c1cccc(C)c1C (stereo not given)	–	–	–	–	–	–
COc1ccccc1C(=O)Nc1ccc2c(c1)CCCN2C(=O)c1cccs1	–	–	–	-6	–	–
CCN(c1ccccc1)S(=O)(=O)c1ccc(Cl)c(C(=O)NCC2CCCO2)c1 (stereo not given)	–	–	–	–	–	–
